High-throughput results: PubChem BioAssay, Sanford-Burnham Center for Chemical Genomics
An excerpt weighted towards active compounds, which were near 2.9% of everything screened.
SENP7 inh – blocks the human protease SENP7; actives 1.5% (n = 330,000); AID 434973; recombinant SENP7, Z-RLRGG-aminoluciferin luminescence, 40 min; Q9BQF6; inhibition, % at 5 µM;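 active = inhibition above about 50% at the single test dose, limit read from the data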
Apaf1 inhib – inhibitors of human Apaf-1 apoptosome; O14727; reconstituted apoptosome caspase-3 activity, DEVD-Rh110 fluorescence; inhibition, % at 20 µM; actives 0.71% (n = 330,000); active = inhibition of at least 40% at 20 µM
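Assay system – apoptosome proteins · Medium – Hepes buffer, pH 7.5 · Also added – cytochrome c with DEVD-Rh110 · Timing – 30 min compound preincubation, 50 min activation, room temperature · Detection – Rh110 fluorescence, excitation 480 nm, emission 540 nm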
SENP8 block-1 – inhibitors of human SENP8 protease. recombinant SENP8, Nedd8 substrate fluorescence. inhibition, % at 20 µM. actives 0.64% (n = 360,000). AID 602440; in the data active = inhibition mostly above about 40%, no sharp cut-off; inactive = mostly below about 27%
Target sequence (Q96LD8 whole entry, looked up): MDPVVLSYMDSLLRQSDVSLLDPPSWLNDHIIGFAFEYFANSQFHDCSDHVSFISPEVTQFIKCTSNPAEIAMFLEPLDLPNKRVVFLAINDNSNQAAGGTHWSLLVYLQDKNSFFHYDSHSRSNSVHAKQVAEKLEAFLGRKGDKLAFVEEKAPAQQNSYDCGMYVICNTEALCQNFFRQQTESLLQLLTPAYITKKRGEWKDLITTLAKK
SENP8 block-2 – inhibitors of human SENP8 protease | AID 2540 | purified SENP8, Z-RLRGG-aminoluciferin cleavage, luminescence | Q96LD8 | actives 1.2% (n = 330,000) | inhibition, % at 10 µM; in the data active = inhibition above about 50%
SENP6 inh – inhibitors of human SENP6 protease; Q9GZR1; Recombinant SENP6 catalytic domain, aminoluciferin luminescence; inhibition, % at 10 µM; actives 1.8% (n = 330,000); AID 2599;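 active = inhibition above about 50% at the single tested dose, limit read from the data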
SENP1 inh – inhibitors of human SENP1 SUMO protease catalytic domain; Q9P0U3; recombinant SENP1 catalytic domain, CyPet-SUMO1-YPet FRET cleavage; inhibition, % at 10 µM; actives 0.21% (n = 360,000); AID 624204;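 active = inhibition at least 30% at 10 µM, raw YFP signal under a set limit, fluorescence ratio 0.5 to 1.5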
Target sequence (Q9P0U3 419-644 limits assumed): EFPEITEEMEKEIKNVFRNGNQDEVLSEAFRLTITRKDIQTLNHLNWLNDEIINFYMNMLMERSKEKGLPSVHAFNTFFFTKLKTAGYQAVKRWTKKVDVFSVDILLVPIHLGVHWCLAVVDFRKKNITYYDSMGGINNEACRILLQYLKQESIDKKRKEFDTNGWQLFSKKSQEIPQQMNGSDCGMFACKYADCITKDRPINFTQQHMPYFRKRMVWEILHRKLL
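system = hSENP1 catalytic domain, recombinant | reagent = SFCypet-SUMO1-SFYpet substrate at 25 nM | doses = one dose per compound, 10 µM, 0.5% DMSO | incubation = enzyme reaction for 50 min at room temperature, dark | measured by = FRET, CFP and YFP emission | controls = no-enzyme low, enzyme-DMSO high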
SENP8 conf – human SENP8 inhibition, confirmed. shares compounds with SENP7 inh. Recombinant SENP8, Z-RLRGG-aminoluciferin luminescence, 60 min. inhibition, % at 12.5 µM. actives 40% (n = 6,200). AID 488912;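 active = mean inhibition across replicates above about 50%, limit read from the data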
SENP6 confirm – confirmation of human SENP6 protease inhibitors | inhibition, % at 12.5 µM | shares compounds with SENP7 inh | actives 58% (n = 6,200) | recombinant SENP6, Z-RLRGG-aminoluciferin luminescence
SENP7 conf – human SENP7 inhibition, confirmed; AID 488917; shares compounds with SENP7 inh; recombinant SENP7, Z-RLRGG-aminoluciferin luminescence, 40 min; actives 69% (n = 6,200); inhibition, % at 12.5 µM
Casp3 SENP sel – caspase-3 inhibition (SENP selectivity assay); shares compounds with SENP7 inh; purified caspase-3, Z-DEVD-aminoluciferin luminescence, 60 min; inhibition, % at 12.5 µM; actives 60% (n = 6,200); AID 488918;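 active = mean inhibition above about 50%, limit read from the data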
Target sequence (P42574 28-227 limits assumed): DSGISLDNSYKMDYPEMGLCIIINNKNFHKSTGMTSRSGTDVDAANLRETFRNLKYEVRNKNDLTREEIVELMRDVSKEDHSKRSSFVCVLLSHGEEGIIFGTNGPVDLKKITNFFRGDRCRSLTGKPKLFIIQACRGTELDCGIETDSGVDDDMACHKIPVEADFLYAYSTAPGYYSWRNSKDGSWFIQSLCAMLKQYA
SENP luc ctr – interferes with luciferase luminescence in SENP counter-screen. shares compounds with SENP7 inh. Pre-incubated SENP8/Z-RLRGG-aminoluciferin, luciferase luminescence interference. inhibition, % at 12.5 µM. actives 39% (n = 6,200);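 active = mean inhibition above about 50% when retested at one dose, limit read from the data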
Large screens that a line does not name were inactive (follow-up assays come after a bar, where shown).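 Rule for the calls, unless noted: active = mean inhibition above about 50% in the one-dose retest (limit read from the data); inactive = the rest.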

CCOc1cc(N2CCOCC2)c(OCC)cc1NC(=O)C(C)C	none
COc1ccccc1N1CCN(c2ccc(-c3ccccc3)nn2)CC1	SENP8 block-2 95.4, SENP6 inh 94.1 | SENP8 conf 78.8 | SENP6 confirm 89.4 | SENP7 conf 98.5 | Casp3 SENP sel 90.0 | SENP luc ctr inactive
CCCCOc1ccc(-c2cc(C(=O)NNC(=S)NCC)c3ccccc3n2)cc1	SENP7 inh 93, SENP8 block-2 94, SENP6 inh 101 | SENP8 conf 98 | SENP6 confirm 99 | SENP7 conf 103 | Casp3 SENP sel 98 | SENP luc ctr 65
COc1ccc(C(=O)NC(=S)Nc2ccc(N3CCOCC3)cc2)cc1Cl	none
CC1(C(=O)Nc2cccc3cccnc23)CCN1C(=O)CC1CC1 (stereo unspecified)	none (no result: SENP7 inh, Apaf1 inhib, SENP8 block-2, SENP6 inh)
CC1CN(c2nc(Nc3ccccc3F)nc(N)c2[N+](=O)[O-])CC(C)O1 (stereo unspecified)	none
Cc1cc(=O)n2[nH]c(N)c(N=Nc3ccccc3)c2n1	none (no result: SENP7 inh, Apaf1 inhib, SENP8 block-2, SENP6 inh)
O=C(N/N=C/c1cccc(NC(=O)c2ccc(Cl)cc2)c1)c1cccc(O)c1	none
COC(=O)c1ccc(/C=C/C(=O)O)cc1	none
COc1ccc(N(C(=O)CNC(=O)c2ccco2)C(C(=O)NC2CCCCC2)c2ccco2)cc1 (stereo unspecified)	SENP6 inh 60 | SENP8 conf inactive | SENP6 confirm inactive | SENP7 conf inactive | Casp3 SENP sel inactive | SENP luc ctr inactive
CC(=O)c1c(CC(=O)O)[nH]n(-c2nc3ccccc3s2)c1=O	SENP7 inh 88.3, SENP8 block-2 86.6, SENP6 inh 84.1 | SENP8 conf 86.5 | SENP6 confirm 83.1 | SENP7 conf 96.8 | Casp3 SENP sel 95.4 | SENP luc ctr 83.0
O=c1[nH]c(COc2ccc(Cl)cc2Br)nc2ccccc12	none
Cc1ccc(NC(=O)c2sc3ccccc3c2Cl)nc1	SENP7 inh 93, SENP8 block-2 63, SENP6 inh 72 | SENP8 conf inactive | SENP6 confirm inactive | SENP7 conf inactive | Casp3 SENP sel inactive | SENP luc ctr inactive
CCOc1ccc(N(C(=O)c2ccc(S(=O)(=O)N3CCCC3)cc2)C2C=CS(=O)(=O)C2)cc1 (stereo unspecified)	none
N/C(=N\OC(=O)C1CCCCC1)c1ccncc1	none
CSc1nc(N)c2cn[nH]c2n1	none (no result: SENP7 inh, Apaf1 inhib, SENP8 block-2, SENP6 inh)
c1ccc(-c2noc(-c3ccco3)n2)nc1	SENP7 inh 72.9, SENP6 inh 74.0 | SENP8 conf 64.7 | SENP6 confirm 67.5 | SENP7 conf 92.1 | Casp3 SENP sel 91.8 | SENP luc ctr 70.0
Cc1oncc1C(=O)Nc1ccc2ccccc2c1	SENP7 inh 80.9, SENP8 block-2 67.3, SENP6 inh 87.7 | SENP8 conf inactive | SENP6 confirm 65.2 | SENP7 conf 95.7 | Casp3 SENP sel 75.4 | SENP luc ctr 77.2
Nc1ccc(N=Nc2ccccc2O)c(N)c1	SENP7 inh 79, SENP8 block-2 70, SENP6 inh 83 | SENP8 conf 77 | SENP6 confirm 81 | SENP7 conf 95 | Casp3 SENP sel 57 | SENP luc ctr 82
NC(CC(=O)OC1CCCCC1)C(=O)OC1CCCCC1 (stereo unspecified)	SENP6 inh 76.5 | SENP8 conf inactive | SENP6 confirm inactive | SENP7 conf inactive | Casp3 SENP sel inactive | SENP luc ctr inactive
Cc1oc2ccc(OCc3ccc(Cl)cc3)cc2c1C(=O)O	SENP8 block-2 59, SENP6 inh 78 | SENP8 conf 79 | SENP6 confirm 80 | SENP7 conf 93 | Casp3 SENP sel 66 | SENP luc ctr 60
COc1cccc(-c2nnc(-c3ccc(C)o3)o2)c1	SENP7 inh 56 | SENP8 conf 62 | SENP6 confirm 64 | SENP7 conf 89 | Casp3 SENP sel 82 | SENP luc ctr 74
Cn1nnc(-c2ccc(OCc3ccccc3F)cc2)n1	SENP7 inh 98, SENP8 block-2 91, SENP6 inh 97 | SENP8 conf inactive | SENP6 confirm 94 | SENP7 conf 101 | Casp3 SENP sel 79 | SENP luc ctr inactive
C/C(=N\Nc1ccccc1C(=O)O)c1ccncc1	SENP7 inh 52.0, SENP8 block-2 52.4, SENP6 inh 71.7 | SENP8 conf 64.6 | SENP6 confirm 60.5 | SENP7 conf 87.9 | Casp3 SENP sel 82.1 | SENP luc ctr 68.5
O=C(O)c1ccc(C(=O)C(=O)c2ccccc2)cc1	SENP6 inh 66.4 | SENP8 conf inactive | SENP6 confirm inactive | SENP7 conf 79.9 | Casp3 SENP sel 84.7 | SENP luc ctr 67.2
O=C(O)c1cccc(NC(=S)NC(=O)c2cccc(OCc3ccccc3)c2)c1	SENP6 inh 56 | SENP8 conf 71 | SENP6 confirm 61 | SENP7 conf 76 | Casp3 SENP sel inactive | SENP luc ctr 63
CN(C(=O)c1ccc(NC(=O)Cc2cccc(NC(=O)C3CCCN(C(=O)C4CC4)C3)c2)cc1)C1CC1 (stereo unspecified)	none (no result: SENP7 inh, Apaf1 inhib, SENP8 block-2, SENP6 inh)
O=C(NC(=S)NNC(=O)c1ccccc1O)c1ccc(F)cc1	none
CC1=NN(C(N)=S)C(=O)C1N=Nc1ccccc1Cl (stereo unspecified)	SENP7 inh 52.8, SENP8 block-1 41.8, SENP8 block-2 83.4, SENP6 inh 88.5 | SENP8 conf inactive | SENP6 confirm 89.9 | SENP7 conf 97.9 | Casp3 SENP sel 82.4 | SENP luc ctr inactive
CCOC(=O)c1sc(NC(=O)Nc2cccc(Cl)c2)cc1C	none
Cc1ccc(S(=O)(=O)N[C@H](C(=O)N2CCC(C(=O)NCC(=O)O)CC2)C(C)C)cc1	none
COc1ccc(C2Nc3cccc(O)c3C(=O)N2Cc2ccccc2)cc1COc1ccc(NC(C)=O)cc1 (stereo unspecified)	none (no result: SENP7 inh, Apaf1 inhib, SENP8 block-2, SENP6 inh)
COc1cc2c(C#N)c(N3CCCCC3)nc(N)c2c(N)n1	Apaf1 inhib 97.3, SENP8 block-2 62.1, SENP6 inh 65.7 | SENP8 conf inactive | SENP6 confirm inactive | SENP7 conf inactive | Casp3 SENP sel inactive | SENP luc ctr inactive
c1ccc(-c2noc(-c3ccno3)n2)nc1	none
Cc1ccc(Cc2nc(-c3ccccn3)no2)cc1	none
c1ccc(Nc2nnc(-c3cccnc3)s2)cc1	SENP7 inh 86.9, SENP8 block-2 72.4, SENP6 inh 80.4 | SENP8 conf inactive | SENP6 confirm inactive | SENP7 conf inactive | Casp3 SENP sel inactive | SENP luc ctr inactive
Nc1sc(-c2ccccc2)cc1C(=O)NCCc1c[nH]c2ccccc12	none (no result: SENP7 inh, Apaf1 inhib, SENP8 block-2, SENP6 inh)
